The values below come from ChEMBL document CHEMBL1132447, “Structure-activity relationships and molecular modeling analysis of flavonoids binding to the benzodiazepine site of the rat brain GABA(A) receptor complex” (J Med Chem, 1999).

In test [1] the target is GABA-A receptor; anion channel. The test is described as follows: In vitro affinity against Benzodiazepine receptor binding to rat cortical membranes (using [3H]- flumazenil as radioligand). Summed up:
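Male Wistar rat (~200 g) cerebral cortex membranes, washed in Tris-citrate 50 mM pH 7.1, 2 mg original tissue/mL. Filtered, then scintillation counting. Duplicates.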

Test [2] has as its target GABA-A receptor; anion channel (Rattus norvegicus) (UniProt O09028+P15431+P18506+P18508+P19969+P20236+P23574+P23576+P28471+P28473+P30191+P62813+P63079+P63138+Q91ZM7+Q9ES14). The test is described as follows: Ratio of Ki value without GABA and Ki value in the presence of GABA. The class given is protein-complex assay.

For `CCc1c(C(=O)OC)ncc2[nH]c3cc(OC)c(OC)cc3c12`, the inhibitory constant (Ki) in test [1] amounted to 7.6 nM. Further, the GABA ratio in test [2] is 0.57. For `Cc1ccc2oc(-c3cccc([N+](=O)[O-])c3)cc(=O)c2c1[N+](=O)[O-]` the same measures were 1.9 nM and 1.41.

`Cc1ccc2sc(-c3cccc([N+](=O)[O-])c3)cc(=O)c2c1` had an inhibition constant Ki in test [1] of 33 nM. In test [2], the GABA ratio was determined as 1.51.

`Cc1ccc2oc(-c3ccc([N+](=O)[O-])cc3)cc(=O)c2c1`: in test [1], the Ki turned out to be 7300 nM. In test [1], `Cc1cccc(-c2cc(=O)c3cc(C)ccc3o2)c1` showed a Ki of 29 nM. Further, the GABA ratio in test [2] is 1.63. On to `Cc1ccc2oc(-c3cccc([N+](=O)[O-])c3)cc(=O)c2c1`, for which, in test [1], the Ki is 5.6 nM. In addition, in test [2], the GABA ratio came to 0.72. The matching figures for `Cc1ccc2oc(-c3ccccc3[N+](=O)[O-])cc(=O)c2c1`: 1000 nM and 1.49.

Consider `Cc1ccc2sc(-c3ccccc3)cc(=O)c2c1`, for which the Ki in test [1] was 310 nM. Besides, the GABA ratio in test [2] was 1.35. In the case of `O=c1c(Br)c(-c2ccccc2)oc2ccccc12`, the Ki in test [1] is greater than 75000 nM.

Compound `O=c1cc(-c2ccc([N+](=O)[O-])cc2)oc2ccc([N+](=O)[O-])cc12` returned a Ki in test [1] of 17000 nM. Consider `O=c1cc(-c2cccc([N+](=O)[O-])c2)oc2ccc(Br)cc12`, for which the GABA ratio in test [2] came to 1.4. Still for that read-out and setting: the figure for `O=c1cc(-c2cccc([N+](=O)[O-])c2)oc2ccc([N+](=O)[O-])cc12` is 1.3. For `O=c1cc(-c2ccccc2)oc2cccc(O)c12` [5-HYDROXYFLAVONE], the Ki in test [1] amounted to 1900 nM. Also, the GABA ratio in test [2] was found to be 1.03. In test [1], `O=c1cc(-c2ccccc2)oc2ccc(Br)cc12` [6-BROMOFLAVONE] registered a Ki of 70 nM. For the same compound, in test [2], the GABA ratio came to 1.8.

On to `O=c1cc(-c2ccccc2)oc2ccc(O)cc12` [6-HYDROXYFLAVONE], for which the Ki in test [1] came out at 400 nM. Besides, in test [2], the GABA ratio turned out to be 1.06. In turn, `COc1ccc2oc(-c3ccccc3)cc(=O)c2c1` [6-METHOXYFLAVONE] came in with a Ki in test [1] of 570 nM. Also, the GABA ratio in test [2] was 1.51. Consider `Cc1ccc2oc(-c3ccccc3)cc(=O)c2c1` [6-METHYLFLAVONE], for which the affinity in test [1] corresponds to a Ki of 125 nM. The GABA ratio in test [2] was 0.98. The matching figures for `O=c1cc(-c2ccccc2)oc2cc(O)ccc12` [7-HYDROXYFLAVONE]: 4200 nM and 1.14. As to `O=c1cc(-c2ccc(O)cc2)oc2cc(O)cc(O)c12` [APIGENIN], the Ki in test [1] was 770 nM. Further, the GABA ratio in test [2] came out at 1.03.

In turn, `O=c1cc(-c2ccccc2)oc2ccc3ccccc3c12` [BETA-NAPHTHOFLAVONE] showed a Ki in test [1] of 1480 nM. Further, the GABA ratio in test [2] is 1.28. For `O=c1cc(-c2ccccc2)oc2cc(O)cc(O)c12` [CHRYSIN] the same measures were 920 nM and 0.9. Turning to `O=c1cc(-c2ccccc2)oc2ccccc12` [FLAVONE], the affinity in test [1] corresponds to a Ki of 4200 nM. In addition, the GABA ratio in test [2] turned out to be 1.05.
